High-throughput results (PubChem BioAssay)
Compounds with a hit are over-represented: about 2.6% of the library has one in this group of screens.
TNAP inh noacc: TNAP (human) inhibition, acceptor-free conditions; P05186; purified TNAP, CDP-star luminescence, 30 min; inhibition, % at 20 µM; 200,000 tested, 0.26% active; AID 1012;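 active = tissue-nonspecific alkaline phosphatase inhibition above about 50% at 20 µM in the single-dose screen, limit read from the data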
Target sequence (P05186 whole entry, looked up): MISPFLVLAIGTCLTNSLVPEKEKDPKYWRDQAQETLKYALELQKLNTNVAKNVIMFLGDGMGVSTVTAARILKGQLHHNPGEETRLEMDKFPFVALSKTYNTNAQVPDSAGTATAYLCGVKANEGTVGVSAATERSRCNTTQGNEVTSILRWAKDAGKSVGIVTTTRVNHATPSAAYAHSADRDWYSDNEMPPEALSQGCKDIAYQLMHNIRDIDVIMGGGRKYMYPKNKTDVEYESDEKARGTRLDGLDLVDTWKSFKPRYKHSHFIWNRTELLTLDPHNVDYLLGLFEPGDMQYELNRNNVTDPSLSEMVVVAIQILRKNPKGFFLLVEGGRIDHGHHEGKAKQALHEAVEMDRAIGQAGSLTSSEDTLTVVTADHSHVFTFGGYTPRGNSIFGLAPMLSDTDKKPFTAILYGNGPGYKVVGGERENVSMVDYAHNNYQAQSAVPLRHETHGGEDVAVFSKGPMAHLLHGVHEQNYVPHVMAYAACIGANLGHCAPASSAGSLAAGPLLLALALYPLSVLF
TNAP act hiacc: increases human TNAP activity under high phosphate acceptor concentration; P05186; 200,000 tested, under 10 active; activation factor at 20 µM; purified TNAP, CDP-star luminescence, 1 M DEA, 30 min; stronger effect = higher value; 0 = EDTA background, 1 = DMSO-only activity;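 active = activation factor at least 2 at 20 µM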
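Test system – human TNAP · Doses – 20 µM single point · Incubation – 30 min, room temperature · Signal – luminescent substrate turnover signal · Read-out basis – activation factor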
Arbovirus anti: arbovirus infection inhibition; arbovirus infection cell-based antiviral screen; 200,000 tested, 0.37% active; inhibition, % at 10 µM; in the data active = inhibition above about 30%
WT yeast gro inh: growth inhibition of WT yeast, mitochondrial fusion screen; mitochondrial fusion phenotypic screen, WT strain; inhibition, % at 10 µM; 190,000 tested, 2.1% active; in the data active = inhibition above about 58%; tested in S. cerevisiae
TNAP inh hi DEA: inhibitors of human TNAP at high phosphate acceptor concentration | inhibition, % at 20 µM | 200,000 tested, 0.03% active | P05186 | purified TNAP, CDP-star luminescence, 1 M DEA;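 active = over 50% inhibition of tissue-nonspecific alkaline phosphatase at 20 µM in the single-dose screen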
Numbers stand for hits; - = inactive; . = no result given.

SMILES | TNAP inh noacc | TNAP act hiacc | Arbovirus anti | WT yeast gro inh | TNAP inh hi DEA
COCCn1c(SCC(=O)Nc2sccc2C(N)=O)nnc1-c1ccncc1 | - | - | - | - | -
O=C(/C=C/c1cccc(Br)c1)N1CCN(c2cccc(C(F)(F)F)c2)CC1 | - | - | - | 67.0 | -
CCC(C)(C)NC(=O)CN(C(=O)c1snc(C(N)=O)c1N)c1ccc2c(c1)OCCO2 | - | - | - | 73 | -
Cc1cccc(NC(=O)c2ccccc2-c2ccccc2)c1 | - | - | - | - | -
C/C(=N\N=C(/N)SC1CC(=O)N(c2ccc(Cl)c(Cl)c2)C1=O)c1cccs1 (stereo not given) | - | - | - | 98 | -
Cc1ccc(S(=O)(=O)c2nc(Nc3ccccc3N3CCOCC3)sc2Cl)cc1 | - | - | - | - | -
O=C(N/N=C/c1cccnc1)C1CC1(c1ccccc1)c1ccccc1 (stereo not given) | - | - | - | - | -
c1ccc(CNc2nc(-c3cccs3)nc3ccccc23)cc1 | - | - | - | 71 | -
CCCc1nc2c(=O)n(C)c(=O)nc-2n(C)n1 | - | - | - | 63.6 | -
Cc1ccc(Cl)cc1NC(=S)N1CCC(c2ccccc2)C1 (stereo not given) | - | - | - | 59.2 | -
CSc1nc(Sc2cccc(Cl)c2)c2ccccc2n1 | - | - | - | 59 | -
CC1=NN(c2ccccc2)C(=O)/C1=C/C=C/c1ccc(N(C)C)cc1 | 50 | - | - | - | 54
Cc1ccc(-c2csc(NC(=O)c3cccc(S(=O)(=O)N4CCN(C)CC4)c3)n2)cc1 | - | - | 35.1 | - | -
Cc1ccccc1Nc1nc(-c2cccnc2)nc2ccccc12 | - | - | - | - | -
Cc1oc2c(c1C(=O)NCc1cccnc1)C(=O)c1ccccc1C2=O | - | - | - | 88 | -
c1cnc(N2CCN(c3ncnc4c3oc3ccccc34)CC2)nc1 | - | - | . | . | -
CC(=O)Nc1cc([N+](=O)[O-])ccc1N1CCOCC1 | - | - | - | - | -
CC(C)(C)c1ccc(NC(=O)c2ccccc2)c([N+](=O)[O-])c1 | - | - | - | 66 | -
CCSc1cnn(-c2ccccc2)c(=O)c1SCC | - | - | - | - | -
COc1ccc(C(=O)C(CCCCC(CN(C)C)C(=O)c2ccc(OC)cc2)CN(C)C)cc1 (stereo not given) | - | - | - | - | -
NC(=O)C1CCN(c2nc(-c3ccc(Br)cc3)cs2)CC1 | - | - | - | - | -
Cc1ccc(-n2cc(CNCCc3cscn3)c(-c3ccc(F)cc3)n2)cc1 | - | - | - | 69 | -
CCc1nc(SCc2ccc(F)cc2)[nH]c(=O)c1C#N | - | - | 40.4 | - | -
COc1cc(C(=O)OC2CC3CCC2(C)C3(C)C)ccc1OC(C)=O (stereo not given) | - | - | - | 73 | -
CCN(CC)C(=O)Oc1cc(=O)n2c3c(cccc13)CCC2 | - | - | - | - | -
SMILES | TNAP inh noacc | TNAP act hiacc | Arbovirus anti | WT yeast gro inh | TNAP inh hi DEA
CCCCSc1cnn(-c2ccccc2)c(=O)c1SCCCC | - | - | - | 64 | -
CC1=NN(c2ccc([N+](=O)[O-])cc2)C(=O)/C1=C\N(C)C | - | - | - | 65 | -
Cc1noc(NS(=O)(=O)c2ccc(NC(=O)CSc3n[nH]c(-c4ccccc4)n3)cc2)c1C | 60 | - | - | - | -
CNc1oc(-c2ccc(Cl)cc2)nc1P(=O)(c1ccccc1)c1ccccc1 | - | - | - | 61.9 | -
CCCC(=O)n1nc(-c2cccnc2)nc1NCc1cccs1 | - | - | - | - | -
COc1cc(C(=O)Nc2nc(-c3ccc(C)cc3)cs2)ccc1OCC(=O)N1CCOCC1 | - | - | 90.8 | - | -
COc1ccc(NC(=O)CSc2nc3c(c(=O)[nH]2)CCC3)cc1OC | - | - | - | - | -
CNC(=S)N/N=C(\C)c1ccc(C(C)(C)C)cc1 | - | - | - | 75 | -
Cc1ccnc2nc(C(=O)OCC(=O)NC(=O)NCc3ccco3)nn12 | - | - | - | - | -
Fc1ccccc1CNCCC(Cc1ccccc1)c1ccc2c(c1)OCO2 (stereo not given) | - | - | - | - | -
COc1cc2ccccc2cc1C(=O)NC(=S)Nc1cc(C(=O)O)ccc1C | - | - | 42.4 | - | -
C=CCC1(O)C(=O)N2C(=C1C(=O)N1CCOCC1)c1ccccc1CC2(C)C (stereo not given) | - | - | - | - | -
FC(F)(Cl)c1nnc2ccc(Sc3ccccn3)nn12 | - | - | - | - | -
CC(C)CCNC(=O)C(C)N(C(=O)c1snc(C(N)=O)c1N)c1cnc2ccccc2c1 (stereo not given) | 61.9 | - | - | - | -
C/C(=N\NC(=S)NCc1ccccc1)c1ccc(C(C)(C)C)cc1 | - | - | - | 63 | -
Cc1ccc(-c2cc(C(=O)N/N=C/C(Br)=C/c3ccccc3)n[nH]2)o1 | - | - | - | 61 | -
COc1cc(C#N)c(NC(=O)CN2CCN(CCO)CC2)cc1OC | - | - | - | - | -
CC1=NN(c2nc3ccccc3[nH]2)C(=O)/C1=C/N(C)C | - | - | - | 85 | -
CCOc1ccccc1CNC(=O)c1ccc(Sc2ccc(Cl)cc2)c(NC(C)=O)c1 | - | - | - | 65 | -
CN1/C(=C/C2CC(=O)N(c3ccc([N+](=O)[O-])cc3)C2=O)C(C)(C)c2ccccc21 (stereo not given) | - | - | - | - | -
CCOC(=O)CC(NC(=O)CCc1c(C)nc2ncnn2c1C)c1ccc(C)cc1 (stereo not given) | - | - | - | - | -
O=C(O)c1cccc(NN=C2c3ccccc3-c3ccccc32)c1 | - | - | 69.4 | - | -
CCOC(=O)CSc1cccc2cccnc12 | - | - | - | - | -
CCOC(=O)C1=NN(c2ccccc2)C2=NC(C)=C(C(=O)OC)C(c3ccc(C)cc3)N12 (stereo not given) | - | - | - | 70.4 | -
OCCNC(=S)NCCc1ccccc1 | - | - | - | - | -
SMILES | TNAP inh noacc | TNAP act hiacc | Arbovirus anti | WT yeast gro inh | TNAP inh hi DEA
Cc1csc(NC(=O)C2CCCN(S(=O)(=O)c3ccc(Br)s3)C2)n1 (stereo not given) | - | - | - | - | -
c1ccc(-c2cn(-c3ccccc3)c3ncnc(N4CCCCC4)c23)cc1 | - | - | - | - | -
CCC1SC2=NC(C)=C(C(=O)OC)C(c3ccc(C)cc3)N2C1=O (stereo not given) | - | - | - | - | -
Cc1cccc(NC(=O)C2CCCN2S(=O)(=O)c2cccc3cccnc23)c1 (stereo not given) | - | - | - | - | -
COc1ccc(-c2nc(SC)n(C(=O)c3ccco3)n2)cc1 | 51.7 | - | - | - | -
N#CC1(NC(=O)CN2CCc3ccccc3C2)CCCC1 | - | - | - | - | -
Cc1ccc(C(C)C)cc1OCC(=O)N/N=C/c1ccc2c(c1)OCCO2 | - | - | - | 77 | -
O=C(NC(=S)N(CCCCO)C1CCCCC1)c1sc2ccccc2c1Cl | - | - | - | - | -
O=C(c1cnc(-c2ccc(Cl)cc2)s1)c1ccc(Cl)cc1Cl | - | - | - | 73.1 | -
